From ChEMBL document CHEMBL1146597, “Synthesis, in vitro affinity, and efficacy of a bis 8-ethynyl-4H-imidazo[1,5a]- [1,4]benzodiazepine analogue, the first bivalent alpha5 subtype selective BzR/GABA(A) antagonist” (J Med Chem, 2003)

Columns and labels:
[1] = molecular target: T1, GABA-A receptor; alpha-1/beta-3/gamma-2 (Homo sapiens, UniProt P14867+P18507+P28472); experiment: In vitro binding affinity for human GABA-A receptor alpha-1-beta-3-gamma-2 subunits expressed in L(tk-) cell membranes
T1 sequence (P14867 whole entry): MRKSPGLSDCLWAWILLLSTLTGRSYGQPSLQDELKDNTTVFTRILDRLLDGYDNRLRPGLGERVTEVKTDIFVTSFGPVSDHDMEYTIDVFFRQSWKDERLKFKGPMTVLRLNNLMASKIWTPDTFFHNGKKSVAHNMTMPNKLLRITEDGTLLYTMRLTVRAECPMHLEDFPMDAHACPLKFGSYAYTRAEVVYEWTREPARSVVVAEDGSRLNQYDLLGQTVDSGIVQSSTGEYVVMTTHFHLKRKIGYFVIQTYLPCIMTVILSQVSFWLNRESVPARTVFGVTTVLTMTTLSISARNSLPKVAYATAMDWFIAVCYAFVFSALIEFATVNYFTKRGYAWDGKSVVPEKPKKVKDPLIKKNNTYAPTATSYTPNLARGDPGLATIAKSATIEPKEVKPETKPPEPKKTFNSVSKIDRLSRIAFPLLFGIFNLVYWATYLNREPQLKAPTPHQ
T1 sequence (P18507 whole entry): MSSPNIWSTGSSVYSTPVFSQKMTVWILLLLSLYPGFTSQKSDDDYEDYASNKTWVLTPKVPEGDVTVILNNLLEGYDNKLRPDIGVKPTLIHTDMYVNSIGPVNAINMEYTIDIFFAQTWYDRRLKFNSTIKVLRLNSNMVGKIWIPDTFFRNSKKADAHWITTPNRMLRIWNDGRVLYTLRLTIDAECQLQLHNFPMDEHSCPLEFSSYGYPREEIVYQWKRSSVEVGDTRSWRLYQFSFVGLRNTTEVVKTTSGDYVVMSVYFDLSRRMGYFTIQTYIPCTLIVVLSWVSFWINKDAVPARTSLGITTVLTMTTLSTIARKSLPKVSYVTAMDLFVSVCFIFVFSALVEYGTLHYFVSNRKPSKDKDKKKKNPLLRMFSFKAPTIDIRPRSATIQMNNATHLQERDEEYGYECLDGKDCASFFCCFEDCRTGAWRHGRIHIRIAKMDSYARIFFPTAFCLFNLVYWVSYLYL
T1 sequence (P28472 whole entry): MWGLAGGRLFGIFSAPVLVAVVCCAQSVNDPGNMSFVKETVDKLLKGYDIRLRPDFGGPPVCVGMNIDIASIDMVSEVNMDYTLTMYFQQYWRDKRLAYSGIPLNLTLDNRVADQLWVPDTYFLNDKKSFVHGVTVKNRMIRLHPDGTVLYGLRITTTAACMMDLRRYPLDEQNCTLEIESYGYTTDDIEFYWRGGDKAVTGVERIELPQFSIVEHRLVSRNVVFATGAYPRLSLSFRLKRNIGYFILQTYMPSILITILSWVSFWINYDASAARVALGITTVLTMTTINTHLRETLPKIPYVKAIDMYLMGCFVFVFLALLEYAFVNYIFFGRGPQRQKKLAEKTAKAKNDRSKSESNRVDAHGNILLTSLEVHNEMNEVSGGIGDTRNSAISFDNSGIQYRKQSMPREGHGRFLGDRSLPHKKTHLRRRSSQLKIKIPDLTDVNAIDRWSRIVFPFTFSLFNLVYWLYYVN
How it was run: (§1)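 Radioligand displacement on membranes of […] cells expressing human αβ3γ2 receptors, using 1.8 nM [³H]Ro15-1788. Ki taken as the mean of two determinations that differed by less than 10%.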

[2] = molecular target: GABA-A receptor; alpha-6/beta-3/gamma-2 (Homo sapiens, UniProt P18507+P28472+Q16445); experiment: In vitro binding affinity for human GABA-A receptor alpha-6-beta-3-gamma-2 subunits expressed in L(tk-) cell membranes
GABA-A receptor; alpha-6/beta-3/gamma-2, sequence (Q16445 whole entry, one chain of several): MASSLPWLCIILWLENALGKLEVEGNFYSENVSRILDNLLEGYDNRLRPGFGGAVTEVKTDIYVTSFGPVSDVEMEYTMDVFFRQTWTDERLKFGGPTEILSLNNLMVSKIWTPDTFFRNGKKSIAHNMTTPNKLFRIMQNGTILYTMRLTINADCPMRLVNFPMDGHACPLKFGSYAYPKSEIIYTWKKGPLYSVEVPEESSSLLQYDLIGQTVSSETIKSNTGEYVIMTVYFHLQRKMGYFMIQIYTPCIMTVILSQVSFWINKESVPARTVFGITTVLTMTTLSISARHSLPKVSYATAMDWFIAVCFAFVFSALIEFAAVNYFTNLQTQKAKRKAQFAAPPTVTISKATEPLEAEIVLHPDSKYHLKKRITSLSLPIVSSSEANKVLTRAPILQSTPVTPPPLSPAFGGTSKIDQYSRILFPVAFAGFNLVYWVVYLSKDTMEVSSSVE

[3] = molecular target: GABA A receptor alpha-4/beta-3/gamma-2 (Homo sapiens, UniProt P18507+P28472+P48169); experiment: In vitro binding affinity for human GABA-A receptor alpha-4-beta-3-gamma-2 subunits expressed in L(tk-) cell membranes
GABA A receptor alpha-4/beta-3/gamma-2, sequence (P48169 whole entry, one chain of several): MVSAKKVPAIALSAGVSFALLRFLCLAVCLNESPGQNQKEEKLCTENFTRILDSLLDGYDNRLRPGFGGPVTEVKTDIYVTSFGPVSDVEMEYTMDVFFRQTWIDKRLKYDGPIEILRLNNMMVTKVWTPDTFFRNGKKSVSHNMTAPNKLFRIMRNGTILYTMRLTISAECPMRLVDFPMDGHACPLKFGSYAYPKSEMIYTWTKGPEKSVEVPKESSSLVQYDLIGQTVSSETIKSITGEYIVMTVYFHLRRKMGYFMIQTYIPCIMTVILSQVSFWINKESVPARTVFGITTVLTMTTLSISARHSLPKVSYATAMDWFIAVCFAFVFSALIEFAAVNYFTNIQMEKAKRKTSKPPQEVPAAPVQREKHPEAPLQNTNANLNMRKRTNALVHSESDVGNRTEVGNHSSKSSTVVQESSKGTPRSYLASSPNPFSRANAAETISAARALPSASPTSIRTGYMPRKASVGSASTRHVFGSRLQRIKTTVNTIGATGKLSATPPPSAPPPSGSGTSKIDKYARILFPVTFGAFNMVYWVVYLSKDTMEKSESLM
How it was run: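 Radioligand displacement on Ltk cell membranes expressing human α4β3γ2 receptors, with 8 nM [3H]Ro15-4513 as radioligand. Ki is the mean of two determinations that differed by less than 10%.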

[4] = molecular target: T2, GABA-A receptor; alpha-5/beta-3/gamma-2 (Homo sapiens, UniProt P18507+P28472+P31644); experiment: In vitro binding affinity for human GABA-A receptor alpha-5-beta-3-gamma-2 subunits expressed in L(tk-) cell membranes; how it was run: as §1
T2 sequence (P18507 whole entry): T1 sequence (P18507 whole entry)
T2 sequence (P28472 whole entry): T1 sequence (P28472 whole entry)
T2 sequence (P31644 whole entry): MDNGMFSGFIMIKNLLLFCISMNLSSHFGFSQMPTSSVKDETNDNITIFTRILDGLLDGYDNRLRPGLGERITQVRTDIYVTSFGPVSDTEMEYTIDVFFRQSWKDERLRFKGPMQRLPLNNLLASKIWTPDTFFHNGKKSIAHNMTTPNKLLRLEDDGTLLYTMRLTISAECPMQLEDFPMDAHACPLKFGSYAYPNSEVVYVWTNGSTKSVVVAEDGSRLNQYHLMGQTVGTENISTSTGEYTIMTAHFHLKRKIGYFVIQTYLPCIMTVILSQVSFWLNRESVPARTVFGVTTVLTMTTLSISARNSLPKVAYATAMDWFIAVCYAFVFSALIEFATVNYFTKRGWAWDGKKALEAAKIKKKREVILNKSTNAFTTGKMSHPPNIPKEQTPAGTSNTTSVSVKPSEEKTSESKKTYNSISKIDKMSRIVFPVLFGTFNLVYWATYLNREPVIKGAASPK

[5] = molecular target: T3, GABA-A receptor; alpha-2/beta-3/gamma-2 (Homo sapiens, UniProt P18507+P28472+P47869); experiment: In vitro binding affinity for human GABA-A receptor alpha-2-beta-3-gamma-2 subunits expressed in L(tk-) cell membranes; how it was run: as §1
T3 sequence (P18507 whole entry): T1 sequence (P18507 whole entry)
T3 sequence (P28472 whole entry): T1 sequence (P28472 whole entry)
T3 sequence (P47869 whole entry): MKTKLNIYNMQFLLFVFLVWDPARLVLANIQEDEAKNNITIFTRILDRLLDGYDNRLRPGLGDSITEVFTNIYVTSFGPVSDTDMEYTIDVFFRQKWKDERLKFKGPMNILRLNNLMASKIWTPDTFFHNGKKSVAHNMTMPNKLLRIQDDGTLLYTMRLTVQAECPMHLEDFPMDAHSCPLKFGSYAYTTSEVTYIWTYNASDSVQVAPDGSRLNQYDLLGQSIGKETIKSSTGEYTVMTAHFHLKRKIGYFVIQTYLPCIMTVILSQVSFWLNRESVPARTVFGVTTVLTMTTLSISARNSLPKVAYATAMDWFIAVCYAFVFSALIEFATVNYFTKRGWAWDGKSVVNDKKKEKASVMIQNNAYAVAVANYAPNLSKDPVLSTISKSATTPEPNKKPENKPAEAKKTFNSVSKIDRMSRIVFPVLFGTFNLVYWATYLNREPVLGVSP

[6] = In vitro binding affinity for human GABA-A receptor alpha-3-beta-3-gamma-2 subunits expressed in L(tk-) cell membranes
How it was run: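 Radioligand displacement on Ltk cell membranes expressing human α3β3γ2 receptors, with 1.8 nM [3H]Ro15-1788 as radioligand. Ki is the mean of two determinations that differed by less than 10%.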

Row | SMILES | Ki [1] | Ki [2] | Ki [3] | Ki [4] | Ki [5] | Ki [6]
1 | C#Cc1ccc2c(c1)C(=O)N(C)Cc1c(C(=O)OCCCOC(=O)c3ncn4c3CN(C)C(=O)c3cc(C#C)ccc3-4)ncn1-2 | > 1000 nM | > 2000 nM | 1550 nM | 15 nM | > 1000 nM | 858 nM
2 | C#Cc1ccc2c(c1)C(=O)N(C)Cc1c(C(=O)OCC)ncn1-2 |  |  | 53 nM |  |  | 25.8 nM
3 | CCOC(=O)c1ncn2c1[C@@H]1CCCN1C(=O)c1cc(OC)ccc1-2 |  |  |  |  |  | 24.5 nM
4 | C#Cc1ccc2c(c1)C(=O)N(C)Cc1c(C(=O)OC(C)(C)C)ncn1-2 |  |  |  |  |  | 18.7 nM
5 | CN1Cc2c(C(=O)OC(C)(C)C)ncn2-c2ccc(C#C[Si](C)(C)C)cc2C1=O |  |  | 7.8 nM |  |  | 255 nM
6 | CCOC(=O)c1ncn2c1CN(C)C(=O)c1cc(N=[N+]=[N-])ccc1-2 [Ro-154513] | 33 nM |  |  |  |  | 25 nM
7 | CCOC(=O)c1ncn2c1CN(C)C(=O)c1cc(C#C[Si](C)(C)C)ccc1-2 |  |  |  |  |  | 198 nM
